SR-BI uptake up: activators of SR-BI mediated DiI-HDL uptake, primary screen, ldlA[mSR-BI] CHO cells, DiI fluorescence. 3 h; 100 = double the neutral-control signal. activation, % at 12.5 µM. hit rate 0.096% among 320,000. AID 504775, 2011;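 active = mean replicate activation of at least 60% and every replicate at or above 60%; inconclusive = mean or all-replicate condition met, but not both; inactive = mean below 60% and not all replicates reaching 60%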;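 note: 0% = median plate neutral-control signal and 100% = twice that signal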
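Material – SR-BI-overexpressing, LDLR-lacking CHO cells · Medium – BSA-supplemented, HEPES-buffered Ham's F12, pH 7.4 · Doses – single concentration · Times – compound with DiI-HDL co-incubation, 3 h at 37 °C · Measured by – bottom-read fluorescence, 550/595 nm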
SR-BI DiI inh: inhibitors of SR-BI mediated HDL lipid uptake, primary screen, ldlA[mSR-BI] cells, fluorescence, single point; Scavenger receptor class B member 1 (Mus musculus), Q61009; ldlA[mSR-BI] CHO cells, DiI-HDL uptake fluorescence, 3 h; inhibition, % at 12.5 µM; hit rate 0.96% among 320,000; AID 488896, 2010;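 active = mean replicate inhibition of at least 70% and a set share of replicates each scoring 70 or more; inconclusive = meets just one of the two criteria; inactive = fails both criteria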;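 note: 0% = median of neutral control wells and 100% = median of positive control wells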
Calb FLC: C. albicans growth inhibition with fluconazole, primary screen, CaCi-2 strain, Alamar Blue fluorescence; C. albicans CaCi-2 + fluconazole, 48 h; growth inhibition, % (concentration not given with the values); hit rate 0.57% among 300,000; AID 1979, 2009;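 active = growth inhibition above about 58% in most replicates, limit read from the data, passing the limit was not always enough; inconclusive = exactly half the replicates above a set limit; inactive = most replicates below a set limit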;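 note: all wells also contain fluconazole at 8 µg/ml as a sub-toxic cotreatment; 0% = median of DMSO wells and 100% = median of geldanamycin control wells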
HTR2A ag: mouse Htr2a agonists via beta-arrestin recruitment, primary screen, cell-based, luminescence. 5-hydroxytryptamine receptor 2A (Mus musculus), P35363. CHO-K1 mHTR2A beta-arrestin complementation; percent of 30 µM serotonin response. activation, % at 7.6 µM. hit rate 0.66% among 360,000;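 active = activation above a run cutoff, the mean activation of all tested compounds plus 3 SD, cut at about 14% in these data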;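 note: 0% = plate median of compound wells and 100% = 30 µM serotonin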
Target sequence (P35363 whole entry, looked up): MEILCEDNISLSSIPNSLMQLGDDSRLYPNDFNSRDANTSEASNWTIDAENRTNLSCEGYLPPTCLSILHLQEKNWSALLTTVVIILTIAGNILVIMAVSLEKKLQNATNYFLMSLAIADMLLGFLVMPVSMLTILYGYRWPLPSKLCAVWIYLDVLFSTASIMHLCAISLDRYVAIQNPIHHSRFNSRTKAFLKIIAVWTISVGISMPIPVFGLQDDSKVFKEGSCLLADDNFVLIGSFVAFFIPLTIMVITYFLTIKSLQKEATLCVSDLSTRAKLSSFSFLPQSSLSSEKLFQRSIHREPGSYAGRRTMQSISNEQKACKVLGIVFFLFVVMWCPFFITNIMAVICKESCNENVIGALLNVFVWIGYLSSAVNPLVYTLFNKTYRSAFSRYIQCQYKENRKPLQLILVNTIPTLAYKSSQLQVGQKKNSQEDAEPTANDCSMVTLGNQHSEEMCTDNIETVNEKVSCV
Insulin prom up: insulin promoter activators in MIN6 cells, imaging, high-content screening, mouse beta cells | AID 1625, 2009 | hit rate 0.3% among 190,000 | MIN6 insulin promoter-GFP reporter; stronger effect = higher value | z-score at 5 µM;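 active = z-score above 3 at 5 µM with at least 500 cells counted in the well; inconclusive = wells under 500 cells, flagged as cytotoxic or low count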
beta cell repl: inducers of MIN6 beta-cell proliferation, primary screen, ATP luminescence, uHTS. MIN6 cells proliferation, ATPlite luminescence, 48 h; cells starved in 0.2% serum; 100% = growth in 10% serum. proliferation, % at 10 µM. hit rate 0.29% among 330,000. AID 2380, 2010;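 active = compounds whose signal lies at least 3.5 SD above the mean of all wells on their plate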;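 note: 0% = DMSO-treated cells in low-serum medium and 100% = 10% serum control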
MOR ag counter: OPRM1 agonists via beta-arrestin recruitment, confirmation, counter-screen for mouse HTR2A agonist project, cell-based, luminescence, single concentration; shares compounds with HTR2A ag; U2OS OPRM1 beta-arrestin PathHunter; DMSO 0%, DAMGO 9.3 µM 100%; activation, % at 9.3 µM; hit rate 5.3% among 2,300; AID 624380, 2012;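 active = mean activation above the mean of DMSO-only wells plus 3 SD, cut at about 0.5% in these data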
HTR2A ag conf: mouse HTR2A agonists, beta-arrestin recruitment, confirmation, cell-based, luminescence, CHO-K1 PathHunter, triplicate; activation, % at 7.6 µM; DMSO 0%, 30 µM serotonin 100%; AID 624381, 2012; hit rate 19% among 2,300; shares compounds with HTR2A ag;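 active = mean activation across triplicates above the hit threshold derived in the original primary screen, cut at about 15% in these data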
An asterisk follows results filed as active; ? = inconclusive; . = no result shown. An excerpt weighted towards active compounds, which were near 2.4% of everything screened.

SMILES	SR-BI uptake up	SR-BI DiI inh	Calb FLC	HTR2A ag	Insulin prom up	beta cell repl	MOR ag counter	HTR2A ag conf
Cc1noc(C)c1S(=O)(=O)NCc1ccc2c(c1)OCO2	22.6	-22.6	-6.9	31.5*	-0.72	-0.2	-0.5	-5.3
CCOc1ccc(NC2c3ccccc3C(=O)N2Cc2ccco2)cc1 (stereo not given)	-25.1	25.1	-9.4	38.4*	.	0.6	-0.2	-4.3
CCN(CC)C1CCN(C(=O)c2cc(COc3ccc(-n4cncn4)cc3)on2)C1 (stereo not given)	18.5	-18.5	6.1	15.6*	.	-3.8	-0.7	-2.9
c1ccc(CN2CCC3CC2c2cc(N4CCCCC4)ccc23)cc1 (stereo not given)	.	.	.	10.0	.	.	.	.
CCN(C(=O)COC(=O)c1ccc(-n2c(C)ccc2C)cc1)c1c(N)n(Cc2ccccc2)c(=O)[nH]c1=O	-25.0	25.0	.	2.5	.	.	.	.
COc1cc(CNCCc2ccccc2)cc(Cl)c1OCc1ccccc1	.	.	-2.0	19.6*	.	-6.2	1.2*	3.1
O=C(CCCc1ccccc1)N1CCN(C2CCCCC2)CC1	10.2	-10.2	0.0	25.4*	.	-3.4	0.8*	14.3
O=C(O)c1cc([N+](=O)[O-])ccc1N1CCCCC1	55.2	-55.2	16.2	13.9	-0.36	-0.7	.	.
Cc1cccc(C(=O)OCC(=O)c2c(N)n(CC(C)C)c(=O)n(C)c2=O)c1O	-23.2	23.2	6.8	-1.3	.	-3.0	.	.
O=C1NC(c2cccc(OCc3ccccc3)c2)Nc2ccccc21 (stereo not given)	14.5	-14.5	.	0.7	.	.	.	.
O=C(CSc1nnc(Cc2cc(=O)[nH]c(=O)[nH]2)n1-c1ccccc1)N1CCCc2ccccc21	-15.2	15.2	.	16.1*	0.29	-4.5	-0.7	-2.3
O=C(NC1CCCC1)c1cccc(S(=O)(=O)N2CCCCC2)c1	1.3	-1.3	0.4	16.3*	-1.46	-1.8	-0.5	10.5
CCn1c(=O)c(C(=O)CN2CCN(S(=O)(=O)c3ccc(C)cc3C)CC2)c(N)n(Cc2ccccc2)c1=O	19.8	-19.8	3.4	16.1*	-1.19	-5.5	-0.4	-5.1
O=C(O)C1C2C=CC(C2)C1C(=O)NCCc1cccc(Cl)c1 (stereo not given)	.	-49.2	16.2	31.6*	-0.95	6.7	-0.3	5.2
Cc1cccc(-c2nsc(SCC(=O)Nc3nccs3)n2)c1	33.4	-33.4	11.1	18.0*	-0.38	0.3	0.0	-1.7
O=[N+]([O-])c1ccc2c(c1Nc1ccccc1)=NC1(CCCCC1)N=2	-32.8	32.8	4.9	0.8	0.09	-1.4	.	.
O=C(NCCN1CCN(c2ccccc2F)CC1)C1CCCN(S(=O)(=O)c2cnc[nH]2)C1 (stereo not given)	11.1	-11.1	3.9	19.0*	0.06	2.3	-0.6	60.3*
CN(C(=O)c1cccc(NC(=O)Cc2ccc(NC(=O)C3CCN(C(=O)C4CCCCC4)CC3)cc2)c1)C1CC1	-15.8	15.8	.	15.7*	.	.	0.7*	5.3
CC(=O)Nc1c2c(nn1-c1ccccc1)CSC2	16.1	-16.1	4.3	0.7	.	-2.0	.	.
Cc1ccc(C(C(=O)NC(C)(C)C)N(Cc2cccs2)C(=O)c2csnn2)cc1 (stereo not given)	18.8	-18.8	6.4	-3.5	.	0.0	.	.
COc1ccc(NC(=O)CS(=O)CC(=O)Nc2ccc(NC(C)=O)cc2)cc1 (stereo not given)	.	.	-0.5	7.8	.	-0.9	.	.
CCN(CC)CCn1c(NC(=O)c2ccc(C)cc2)nc2ccccc21	-14.2	14.2	1.6	25.1*	.	-2.9	.	7.5
Cc1ccc(S(=O)(=O)N2C[C@H]3C(=O)C[C@@H](c4cccs4)N(S(=O)(=O)c4ccc(C)cc4)[C@H]3C[C@H]2c2ccccc2)cc1	.	.	.	2.3	.	.	.	.
Nc1nc(CN2CCN(c3ccccc3)CC2)nc(N2CCCc3ccccc32)n1	-10.2	10.2	-6.4	27.7*	.	0.2	-0.4	70.8*
O=C(NCC1CCOCC1)c1ccc(-c2ccc(F)c(F)c2)c2ccoc12	.	.	.	-3.9	.	.	.	.
SMILES	SR-BI uptake up	SR-BI DiI inh	Calb FLC	HTR2A ag	Insulin prom up	beta cell repl	MOR ag counter	HTR2A ag conf
CCOc1ccc(CCNC(=O)/C=C/c2ccco2)cc1OCC	-7.6	7.6	-0.1	18.7*	.	4.6	-0.5	-4.4
Nc1c(C(=O)Nc2cccc(F)c2)nnn1-c1ccc2c(c1)OCCO2	-11.6	11.6	-13.0	15.0*	.	-0.9	-0.1	-0.1
CCOC(=O)N1CCC(N2C(=O)c3ccc(C(=O)NCc4ccco4)cc3C2=O)CC1	6.2	-6.2	-3.2	23.1*	.	1.3	-0.5	-3.9
CCN(CC)CCCNC(=O)CNC(=O)c1nn(-c2ccc(OC)cc2OC)c(=O)c2ccccc12	.	.	.	8.7	.	.	.	.
COc1ccc(-c2nc(NC(=O)c3ccco3)sc2C)cc1	.	.	.	-3.3	.	.	.	.
CCN(CC)CCn1c2c(c(SCC(=O)NCc3ccccc3)nc1=O)CCC2	9.9	-9.9	3.2	9.7	.	-0.5	.	.
COc1ccc(-c2nn(-c3ccccc3)cc2/C=N/NS(=O)(=O)c2ccccc2)cc1	-64.5	64.5	2.4	2.9	0.07	-0.3	.	.
CCN(CC(=O)Nc1c(F)cccc1F)C(=O)c1ccc(N2CCCCC2)c([N+](=O)[O-])c1	-14.2	14.2	-7.2	15.1*	.	-4.3	0.7*	8.0
CCCCn1c(=O)c(CCC(=O)OCC(=O)NC(C)c2ccccc2)nc2ccccc21 (stereo not given)	-18.8	18.8	-31.8	0.1	.	-0.5	.	.
Cc1ccc2c(=O)n3c(nc2c1)C(C)NC(=O)c1cccnc1-3 (stereo not given)	.	.	.	1.8	.	.	.	.
CC(C)(C)SC(=O)CC1NS(=O)(=O)OC2CCCCC12 (stereo not given)	29.8	-29.8	-8.8	23.2*	.	-1.6	-0.5	-4.0
